Assay results pooled from the literature.
Target: TRAF2 and NCK-interacting protein kinase (TNIK, Homo sapiens, UniProt Q9UKE5)

Structure (SMILES)	effect on	method	concentration	remaining binding [%]
COc1ccnn2ncc(-c3ccnc(N(C)C)n3)c12	binding		1 µM	63
CC1=C(C#N)C(c2ccc3c(c2)c(NC(=O)c2ccccc2C)nn3C)C(C#N)=C(C)N1	cell-free assay	competition with immobilised ligand	1 µM	98
CCN1CCN(Cc2ccc(C(=O)Nc3ccc(C)c(Oc4ccc5c(c4)CC(=O)N5)c3)cc2C(F)(F)F)CC1	binding	competition with immobilised ligand	1 µM	79
CCC(=O)N[C@@H]1CC[C@H](C(=O)N(C)c2ccc(-c3nc4ccccc4o3)cc2)C1	cell-free assay	competition with immobilised ligand	1 µM	100
c1cnn2ncc(-c3ccnc(N4CCC45COC5)n3)c2c1	binding		1 µM	72
CC(C)CC(=O)N1CCc2nc(-c3ccc(Br)cc3)nc(N(C)Cc3ccccc3)c2C1	cell-free assay	competition with immobilised ligand	0.1 µM	100
C[C@H]1CCN(c2nccc(-c3cnn4ncccc34)n2)C1	binding		1 µM	100
O=C(c1ccc(Nc2ncc(Cl)c(-c3ccc(Cl)s3)n2)cc1)N1CCC(N2CCCC2)CC1	binding	competition with immobilised ligand	1 µM	43
O=C(Nc1cccnn1)N1CCC(=Cc2cccc(Oc3ccc(C(F)(F)F)cn3)c2)CC1	cell-free assay	competition with immobilised ligand	1 µM	100
C[C@@H](c1ccc(-n2cnc3c(N)ncnc32)cc1)N1CCc2nn(C)c(Cc3ccccc3)c2C1=O	binding	competition with immobilised ligand	0.1 µM	76
O=C(NCCCN1CCOCC1)c1ccc(Nc2ncc(Cl)c(-c3ccc(Cl)s3)n2)cc1	binding	competition with immobilised ligand	1 µM	44
COc1cnc(Nc2cccc(S(N)(=O)=O)c2)nc1N1CCN(c2ccccc2)C(=O)C1	binding	competition with immobilised ligand	1 µM	76
N[C@@H]1CCN(c2nccc(-c3cnn4ncccc34)n2)C1	binding		1 µM	100
Nc1ncc2c(n1)-c1c([nH]c3ccc(C#CC4CC4)cc13)CCCC2	binding	competition with immobilised ligand	1 µM	42
CN(C)c1nccc(-c2cnc3ncccn23)n1	binding		1 µM	84
O=C(NCC1CCOCC1)c1n[nH]cc1NC(=O)c1c(F)cccc1F	binding	competition with immobilised ligand	1 µM	84
C=CC(=O)N1CCC(C(=O)NCC(=O)N2CCN(c3nc(-c4cnc(N)nc4C(F)F)nc(N4CCOCC4)n3)CC2)CC1	binding	competition with immobilised ligand	1 µM	87
CN([C@@H]1CCc2c(CC(=O)O)c3cc(S(C)(=O)=O)ccc3n2C1)S(=O)(=O)c1ccc(F)cc1	cell-free assay	competition with immobilised ligand	1 µM	100
O=C(c1ccc(Nc2ncc(Cl)c(-c3cc4ccccc4s3)n2)cc1)N1CCC(N2CCCC2)CC1	binding	competition with immobilised ligand	1 µM	73
CN(CCCC(F)(F)F)c1nccc(-c2cnn3ncccc23)n1	binding		1 µM	100
C[C@@H](c1cccc(C#N)c1)n1cc(Cl)cc(C(N)=O)c1=N	cell-free assay	competition with immobilised ligand	1 µM	56
